# From ChEMBL document CHEMBL4346672, “Antimicrobial and KPC/AmpC inhibitory activity of functionalized benzosiloxaboroles” (Eur J Med Chem, 2019)
# Legend:
# Enterococcus faecalis = experiment: Bactericidal activity against Enterococcus faecalis ATCC 29212 measured after 18 hrs by CLSI broth dilution method; type: functional; settings: ATCC 29212, 18 h
# How it was run: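 Strains stored at -80 °C and subcultured twice on tryptic soy agar before testing. Compounds dissolved in DMSO. […] MBC then determined per CLSI recommendations.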
# [1] = test system: Klebsiella pneumoniae ATCC BAA-1705; experiment: Inhibition of beta lactamase KPC-2 in Klebsiella pneumoniae ATCC BAA 1705 assessed as potentiation of meropenem-induced antibacterial activity by measuring meropenem MIC at 16 mg/L incubated for 18 hrs by broth dilution method (reference value: […] mg/L)
# [2] = Cytotoxicity against human MRC5 cells assessed as cell viability at 16 ug/ml incubated for 72 hrs by MTT assay; type: cell-based; settings: read-out: Activity
# How it was run: (§1)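 MRC-5 pd30 human fibroblasts grown in MEM with 10% FBS, 2 mM L-glutamine, penicillin/streptomycin and 1% non-essential amino acids at 37 °C, 5% CO2. Exponentially growing cells trypsinized and seeded at 8×10^3 cells/well, then dosed 18 h later with 2-fold dilutions (0.5% DMSO final) for 72 h. MTT (1 mg/ml final) added for 1 h at 37 °C, formazan dissolved in DMSO, OD read at 570 nm. Four replicates, expressed as % viable versus control.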
# Klebsiella pneumoniae [3] = experiment: Inhibition of beta lactamase KPC-3 in Klebsiella pneumoniae 83 assessed as potentiation of ceftazidime-induced antibacterial activity by measuring ceftazidime MIC at 16 mg/L incubated for 18 hrs by broth dilution method (reference value: >[…] mg/L)
# [4] = Cytotoxicity against human MRC5 cells assessed as cell viability at 2 ug/ml incubated for 72 hrs by MTT assay; type: cell-based; settings: read-out: Activity; how it was run: as §1
# [5] = Cytotoxicity against human MRC5 cells assessed as cell viability at 32 ug/ml incubated for 72 hrs by MTT assay; type: cell-based; settings: read-out: Activity; how it was run: as §1
# Klebsiella pneumoniae [6] = experiment: Inhibition of beta lactamase KPC-3 in Klebsiella pneumoniae 81 assessed as potentiation of ceftazidime-induced antibacterial activity by measuring ceftazidime MIC at 16 mg/L incubated for 18 hrs by broth dilution method (reference value: >[…] mg/L)
# Klebsiella pneumoniae [7] = experiment: Inhibition of beta lactamase KPC-2 in Klebsiella pneumoniae 75 assessed as potentiation of ceftazidime-induced antibacterial activity by measuring ceftazidime MIC at 16 mg/L incubated for 18 hrs by broth dilution method (reference value: […] mg/L)
# [8] = biological target: Class A carbapenemase KPC-2 (Escherichia coli) (UniProt A8DS27); experiment: Inhibition of beta lactamase KPC-2 in Escherichia coli 76 assessed as potentiation of ceftazidime-induced antibacterial activity by measuring ceftazidime MIC at 16 mg/L incubated for 18 hrs by broth dilution method (reference value: >[…] mg/L)
# [9] = biological target: Class A carbapenemase KPC-2 (Escherichia coli) (UniProt A8DS27); experiment: Inhibition of beta lactamase KPC-2 in Escherichia coli 76 assessed as potentiation of meropenem-induced antibacterial activity by measuring meropenem MIC at 16 mg/L incubated for 18 hrs by broth dilution method (reference value: >[…] mg/L)
# Klebsiella pneumoniae [10] = experiment: Inhibition of beta lactamase KPC-3 in Klebsiella pneumoniae 83 assessed as potentiation of meropenem-induced antibacterial activity by measuring meropenem MIC at 16 mg/L incubated for 18 hrs by broth dilution method (reference value: […] mg/L)
# [11] = Cytotoxicity against human MRC5 cells assessed as cell viability at 4 ug/ml incubated for 72 hrs by MTT assay; type: cell-based; settings: read-out: Activity; how it was run: as §1
# Escherichia coli [12] = experiment: Inhibition of beta lactamase KPC-3 in Escherichia coli 82 TR assessed as potentiation of ceftazidime-induced antibacterial activity by measuring ceftazidime MIC at 16 mg/L incubated for 18 hrs by broth dilution method (reference value: […] mg/L)
# Klebsiella pneumoniae [13] = experiment: Inhibition of beta lactamase CMY-2 in Klebsiella pneumoniae 78 assessed as potentiation of ceftazidime-induced antibacterial activity by measuring ceftazidime MIC at 16 mg/L incubated for 18 hrs by broth dilution method (reference value: >[…] mg/L)
# Klebsiella pneumoniae [14] = experiment: Inhibition of beta lactamase KPC-2 in Klebsiella pneumoniae 75 assessed as potentiation of meropenem-induced antibacterial activity by measuring meropenem MIC at 16 mg/L incubated for 18 hrs by broth dilution method (reference value: […] mg/L)
# [15] = test system: Klebsiella pneumoniae 700603; experiment: Inhibition of extended-spectrum beta lactamase in Klebsiella pneumoniae ATCC 700603 assessed as potentiation of ceftazidime-induced antibacterial activity by measuring diameter of zone inhibition at 0.3 mg incubated for 18 hrs in presence of 10 ug ceftazidime by CLSI disc diffusion method (Rvb=13 mm)
# How it was run: (§2)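 EUCAST ESBL combination disc test on Mueller-Hinton agar. Zones were compared between a ceftazidime or cefotaxime disc alone and the same disc plus agent at 0.3 mg per disc. Clavulanic acid discs at 0.01 mg per disc served as reference. Plates were incubated at 35 °C for 18 h. A difference of at least 5 mm was counted as inhibition.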
# Klebsiella pneumoniae [16] = experiment: Inhibition of beta lactamase SHV-12 in Klebsiella pneumoniae ATCC 700603 assessed as potentiation of ceftazidime-induced antibacterial activity by measuring ceftazidime MIC at 16 mg/L incubated for 18 hrs by broth dilution method (reference value: […] mg/L)
# Pseudomonas aeruginosa [17] = experiment: Inhibition of beta lactamase VIM in Pseudomonas aeruginosa 698 assessed as potentiation of ceftazidime-induced antibacterial activity by measuring ceftazidime MIC at 16 mg/L incubated for 18 hrs by broth dilution method (reference value: […] mg/L)
# Pseudomonas aeruginosa [18] = experiment: Inhibition of beta lactamase OXA-15 in Pseudomonas aeruginosa 852 assessed as potentiation of ceftazidime-induced antibacterial activity by measuring ceftazidime MIC at 16 mg/L incubated for 18 hrs by broth dilution method (reference value: >[…] mg/L)
# Acinetobacter baumannii = experiment: Inhibition of beta lactamase OXA-24 in Acinetobacter baumannii 181 assessed as potentiation of ceftazidime-induced antibacterial activity by measuring ceftazidime MIC at 16 mg/L incubated for 18 hrs by broth dilution method (reference value: >[…] mg/L)
# [19] = test system: Klebsiella pneumoniae 700603; experiment: Inhibition of extended-spectrum beta lactamase in Klebsiella pneumoniae ATCC 700603 assessed as potentiation of cefotaxime-induced antibacterial activity by measuring diameter of zone inhibition at 0.3 mg incubated for 18 hrs in presence of 10 ug cefotaxime by CLSI disc diffusion method (Rvb=19 mm); how it was run: as §2
# [20] = Dissociation constant, pKa2 of compound in 0.1 M NaOH by potentiometric analysis; type: physicochemical
# [21] = Cytotoxicity against human MRC5 cells assessed as cell viability at 1 ug/ml incubated for 72 hrs by MTT assay; type: cell-based; settings: read-out: Activity; how it was run: as §1
# [22] = Cytotoxicity against human MRC5 cells assessed as cell viability at 0.5 ug/ml incubated for 72 hrs by MTT assay; type: cell-based; settings: read-out: Activity; how it was run: as §1
# Escherichia coli [23] = experiment: Inhibition of beta lactamase CMY-2 in Escherichia coli 77 assessed as potentiation of ceftazidime-induced antibacterial activity by measuring ceftazidime MIC at 16 mg/L incubated for 18 hrs by broth dilution method (reference value: […] mg/L)
compound,measurement,setting,value
C[Si]1(C)OB(O)c2ccc(Cl)c(Cl)c21,MBC,Enterococcus faecalis,400 µg/mL
C[Si]1(C)OB(O)c2cc3c(c(F)c21)COB3O,MIC,[1],64 µg/mL
same,"viability at 72 h, 16 ug/ml",[2],100%
same,MIC,Klebsiella pneumoniae [3],> 64 µg/mL
same,"viability at 72 h, 2 ug/ml",[4],116%
same,"viability at 72 h, 32 ug/ml",[5],54.3%
same,MIC,Klebsiella pneumoniae [6],64 µg/mL
same,MIC,Klebsiella pneumoniae [7],> 64 µg/mL
same,MIC,[8],> 64 µg/mL
same,MIC,[9],> 64 µg/mL
same,MIC,Klebsiella pneumoniae [10],32 µg/mL
same,"viability at 72 h, 4 ug/ml",[11],108%
same,MIC,Escherichia coli [12],32 µg/mL
same,MIC,Klebsiella pneumoniae [13],> 64 µg/mL
same,MIC,Klebsiella pneumoniae [14],32 µg/mL
same,inhibition zone (IZ),[15],13 mm
same,MIC,Klebsiella pneumoniae [16],32 µg/mL
same,MIC,Pseudomonas aeruginosa [17],64 µg/mL
same,MIC,Pseudomonas aeruginosa [18],> 64 µg/mL
same,MIC,Acinetobacter baumannii,> 64 µg/mL
same,inhibition zone (IZ),[19],19 mm
same,pKa,[20],8.6
same,"viability at 72 h, 1 ug/ml",[21],112%
same,"viability at 72 h, 0.5 ug/ml",[22],112%
same,MIC,Escherichia coli [23],16 µg/mL
C[Si]1(C)OB(O)c2cc(B(O)O)cc(F)c21,pKa,[20],10.2
C[Si]1(C)OB(O)c2ccc(C(F)(F)F)cc21,MBC,Enterococcus faecalis,50 µg/mL
